E coli WT exp: E. coli BW25113 growth inhibition, expanded screen | OD600 absorbance | AID 710 | 98,000 tested, 0.15% active | growth inhibition, % at 100 µM;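 active means growth inhibition above about 50% at one test dose, limit read from the data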;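 further: growth measured after 20 h incubation at 37 °C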
M1 antagonist: M1 muscarinic receptor (rat) antagonism | B-score at 10 µM | AID 628 | CHO-M1 cells, Fluo-4 calcium, ACh EC80 antagonist mode; active compounds read low | 64,000 tested, 3.4% active;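 active means calcium fluorescence response, raw or row-and-column corrected B-score, differing from the plate sample mean either way at a set confidence level, mostly lower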
Target sequence (P08482 whole entry, looked up): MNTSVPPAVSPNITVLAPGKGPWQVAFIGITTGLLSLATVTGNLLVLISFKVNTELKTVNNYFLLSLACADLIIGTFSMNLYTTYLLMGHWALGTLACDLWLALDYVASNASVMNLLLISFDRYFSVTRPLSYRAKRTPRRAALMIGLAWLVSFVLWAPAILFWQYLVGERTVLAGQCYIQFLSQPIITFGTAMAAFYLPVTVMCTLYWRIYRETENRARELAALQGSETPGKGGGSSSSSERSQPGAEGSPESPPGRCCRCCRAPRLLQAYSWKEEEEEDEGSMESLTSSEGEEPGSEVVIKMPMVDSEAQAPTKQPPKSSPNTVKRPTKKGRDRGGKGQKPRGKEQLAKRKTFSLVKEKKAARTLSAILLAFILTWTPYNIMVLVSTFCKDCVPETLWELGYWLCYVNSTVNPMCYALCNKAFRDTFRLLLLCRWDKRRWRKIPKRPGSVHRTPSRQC
WNV NS2B-NS3 inh: inhibitors of West Nile virus NS2B-NS3 protease. AID 577. 65,000 tested, 0.18% active. z-score (test concentration not listed). WNV NS2B-NS3 protease, fluorogenic substrate Ex360/Em465; active compounds read low; in the data active means z-score below about -3
AP ELISA ortho: alternative pathway complement inhibition, orthogonal assay | Human serum alternative complement pathway, LPS-coated ELISA, C3 deposition; tested in compound mixtures | AID 1235 | inhibition, % at 5 µM | 62,000 tested, 0.08% active;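 active means inhibition above 30% in each of the two pooled mixtures holding the compound, so the lower value exceeds 30%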
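Medium: diluted human serum in Mg2+-EGTA GVB++. Assay system: human serum complement alternative pathway, C3 deposition onto LPS. Also added: Plate-bound LPS. Technique: Anti-C3 ELISA, OD 450 nm. Measure: percent inhibition. Incubation: 1 h at 37 °C. Dosing: 5 µM each compound, pools of ten, 50 µM per pool.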
M1 agonist: activates the M1 muscarinic receptor | CHO-M1 cells, Fluo-4 calcium fluorescence, agonist mode; active compounds read high | B-score at 10 µM | 64,000 tested, 3% active;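 active means fluorescence rise, raw or as B-score row- and column-corrected plate score, outside the 99.7% band of its plate's samples, either direction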
Ecoli tolC: blocks growth of E. coli BW25113 tolC mutant; 65,000 tested, 2.2% active; growth inhibition, % at 10 µM (by protocol); OD615; AID 573;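 active means growth inhibition at or above a cutoff equal to the mean over every tested compound plus 3 SD, cut at about 60% in these data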;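 further: growth measured after 20 h incubation at 37 °C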
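Test system – E. coli BW25113 ΔtolC::kan, tolC deletion mutant strain · Detection – OD at 615 nm · Buffer or medium – LB with kanamycin 50 µg/mL · Times – 20 h compound exposure of bacteria at 37 °C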
M1 agonist conf: rat M1 muscarinic agonism, confirmation; shares compounds with M1 agonist; CHO-M1 cells, Fluo-4 calcium fluorescence, agonist mode; actives lie on both sides; fluorescence change (max-min) at 10 µM; 1,700 tested, 19% active; AID 1488;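 active means fluorescence change differs from the solvent-only DMSO control mean at a set confidence level in both duplicate runs; inconclusive means differs from solvent-only control mean in just one of two runs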;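 further: an EC20 dose of acetylcholine follows compound addition during the same imaging run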
M4 agonist ctr: rat M4 muscarinic agonism, M1 counter-screen. fluorescence change (max-min) at 10 µM. 1,700 tested, 9% active. CHO M4/Gqi5 cells, Fluo-4 calcium fluorescence, agonist mode; actives lie on both sides. shares compounds with M1 agonist. AID 1741;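 active means fluorescence change differing from the plate's solvent-only control wells at 99.7% confidence in both duplicates, whether higher or lower; inconclusive means differs from solvent controls in only one of two duplicates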
Numbers stand for hits; i = inactive; ? = inconclusive; nt = no result shown. Only some compounds are listed: those with a hit (about 5.2% of all), similar ones and a draw of the others.

SMILES	E coli WT exp	M1 antagonist	WNV NS2B-NS3 inh	AP ELISA ortho	M1 agonist	Ecoli tolC	M1 agonist conf	M4 agonist ctr
CCn1nc(NC(=O)c2cccnc2)c2cc3ccccc3nc21	i	i	i	i	5	i	-30	-92
N#Cc1nc(COc2ccccc2)oc1N1CCCCC1	i	i	i	i	i	i	nt	nt
COc1ccc(C(=O)NC(=S)Nc2cccc(Cl)c2N2CCOCC2)cc1[N+](=O)[O-]	i	nt	nt	nt	nt	nt	nt	nt
CCOc1ccc(C2CC(=O)NC(SCC(=O)OC)=C2C#N)cc1 (stereo not given)	i	i	i	i	i	i	nt	nt
CCOC(=O)c1c(C)oc2c1c(C(c1ccncc1)N1CCOCC1)c(O)c1ccccc12 (stereo not given)	i	i	i	i	3.03	i	?	i
O=C(Nc1cccc2nsnc12)C1CC(=O)N(c2ccccc2)C1 (stereo not given)	i	i	i	i	-2.7	i	?	?
Cc1ccc(-c2nc3ncccc3o2)cc1NC(=O)c1sc2ccccc2c1Cl	i	nt	nt	nt	nt	nt	nt	nt
O=C(Nc1cccc(-c2cn3cccnc3n2)c1)c1ccc2c(c1)OCO2	i	i	i	i	3	i	?	?
N=c1n(CCN2CCCC2)c2ccccc2n1CC(O)c1ccco1 (stereo not given)	i	i	i	i	i	i	nt	nt
Cc1ccc(-c2cc(C(F)F)nc(N3CCC(C)CC3)n2)cc1	i	i	i	i	4.23	i	i	i
CCN(CCNC(=O)CN1CCN(Cc2ccc(Cl)cc2)C1=O)c1ccccc1	i	i	i	i	i	i	nt	nt
Cc1ccc(C(C(=O)NCc2ccco2)N(CCc2ccccc2)C(=O)Cn2nnc3ccccc32)o1 (stereo not given)	i	i	i	i	i	i	nt	nt
Cc1cccn2c(=O)c3cc(C(=O)NCc4ccco4)c(=N)n(CCc4ccccc4)c3nc12	nt	-6.2	i	i	5.3	65	i	i
Cc1cc(N2CCN(c3ccccc3)CC2)n2nnnc2n1	i	i	i	i	i	i	nt	nt
C=CCn1cnc2c(c1=O)c1nc3ccccc3nc1n2-c1ccc(C)cc1	i	i	i	i	i	i	nt	nt
Cc1nc2ncnn2c(C)c1CCC(=O)NCCCN1CCN(c2cccc(Cl)c2)CC1	i	i	i	i	2.6	i	?	i
O=P(COc1ccccc1)(c1ccccc1)c1ccccc1	i	nt	nt	nt	nt	nt	nt	nt
COc1cc(NC(=O)c2ccco2)c(OC)cc1NC(=O)CSc1nnc(-c2cccs2)n1C	i	i	i	i	6.2	i	-32	?
Cc1cccc(N2C(=O)c3cccc4c(N(C)CCO)ccc(c34)C2=O)c1	i	-14	i	i	351	i	1544	1425
Cc1ccc(-n2c(O)c(/C=N/n3cnnc3)c3ccccc3c2=O)cc1	i	i	i	i	25.9	i	121	i
Cn1ccnc1C(O)c1ccc(OCc2ccccc2)cc1 (stereo not given)	i	i	i	nt	i	i	nt	nt
CCN(CC)c1ccc(-c2nn3c(-c4cccnc4)nnc3s2)cc1	i	-6.21	i	i	8.57	i	i	i
CCOc1ccccc1C(=O)N1CCCCC1C (stereo not given)	i	i	i	i	i	i	nt	nt
N#CC1=C(N)N(c2ccccc2Sc2ccccc2)C(=O)C1	i	i	i	i	i	i	nt	nt
COc1ccc2c(c1)nc(SCC(=O)c1cccs1)n2C	i	nt	nt	nt	nt	nt	nt	nt
SMILES	E coli WT exp	M1 antagonist	WNV NS2B-NS3 inh	AP ELISA ortho	M1 agonist	Ecoli tolC	M1 agonist conf	M4 agonist ctr
CCOC(=O)C(C)n1cnc2c(cnn2-c2ccc(Cl)cc2)c1=O (stereo not given)	i	i	i	i	i	i	nt	nt
Cc1ccc(N2C(=O)[C@@H]3[C@H](C2=O)C2CCCN2[C@@H]3C(=O)c2ccccc2)cc1 (stereo not given in full)	i	i	i	nt	i	i	nt	nt
CCOC(=O)c1c(C)[nH]c(C(=O)CN2C(=O)NC(CC)(c3ccccc3)C2=O)c1C (stereo not given)	i	i	i	i	4.67	i	i	i
CCCCc1cc(=O)oc2cc(C)c(CN3CCCC3)c(O)c12	i	i	i	i	i	i	nt	nt
CCC1Oc2ccc(C)cc2N(CC(=O)N2CCN(c3ccc(F)cc3)CC2)C1=O (stereo not given)	i	i	i	i	2.3	i	i	?
CC1(C)CC(=O)C(C(C2=C(O)CC(C)(C)CC2=O)c2cccc(O)c2)C(=O)C1 (stereo not given)	i	i	i	i	i	i	nt	nt
CC1CCc2nc(NC(=O)CN3CCN(c4ccccc4)CC3)sc2C1 (stereo not given)	i	i	i	i	i	nt	nt	nt
COc1cc2[nH]c3c(N4CCN(c5ccccn5)CC4)ncnc3c2cc1OC	i	i	i	i	8.54	i	i	i
Cc1cc2ccccc2n1CCNC(=O)c1ccc(S(=O)(=O)N2CCOCC2)cc1	i	i	i	i	8.9	i	i	i
Cc1nnc(SCCCn2c(N3CCN(c4ccccc4)CC3)nc3c2c(=O)[nH]c(=O)n3C)s1	i	-2.07	i	i	11.2	i	i	?
COc1ccc(CNC2CC(=O)N(C)C2=O)cc1 (stereo not given)	i	i	i	i	3.42	i	i	i
CCOC(=O)c1ccc(S(=O)(=O)Nc2cc(C(C)(C)C)no2)cc1	i	i	i	i	7.6	i	i	i
CCOC(=O)/C(=C\c1ccc([N+](=O)[O-])o1)NC(=O)c1ccccc1	i	nt	nt	nt	nt	nt	nt	nt
COC(=O)c1ccccc1NC(=O)C1CC(=O)N(c2ccccc2)C1 (stereo not given)	i	i	i	i	i	i	nt	nt
CC1(C)CC(=NO)CC(C)(C)N1	i	i	i	i	i	i	nt	nt
Oc1ccc(-c2nccc(-c3cccs3)n2)cc1	i	nt	nt	nt	nt	nt	nt	nt
Cc1ccc(N2C(=O)c3cccc4c(N5CCN(C)CC5)ccc(c34)C2=O)c2cccnc12	i	-3.1	i	i	405	i	956	1220
CCC(C)[C@H](NC(=O)NCC1CCCO1)C(=O)OC (stereo not given in full)	i	i	i	i	5	i	i	i
COc1ccc(S(=O)(=O)N2Cc3ccccc3CC2C(=O)Nc2ccc(O)cc2)cc1OC (stereo not given)	i	i	i	i	4	i	i	i
O=C(Nc1ccc(N2CCOCC2)cc1)Nc1ccc2nc(-c3ccco3)c(-c3ccco3)nc2c1	i	i	i	i	2.8	i	i	i
CC(C)n1nnnc1SCC(=O)NCc1ccc2c(c1)OCO2	i	nt	nt	nt	nt	nt	nt	nt
COc1ccc2nc(N3CCCC3)c(C#N)cc2c1	i	i	i	i	91.7	i	1016	1175
COc1ccc(-c2nnn(CC(=O)N(Cc3cccs3)C(C)C(=O)NCCC(C)C)n2)cc1OC (stereo not given)	i	nt	nt	nt	nt	nt	nt	nt
CCOc1ccccc1CNC(=O)C1CCN(C(=O)c2sccc2-n2cccc2)CC1	i	i	i	i	i	i	nt	nt
O=C(c1ccccc1C(=O)N1CCN(c2ccccc2)CC1)N1CCN(c2ccccc2)CC1	i	i	i	i	3.74	i	i	i
CCOC(=O)c1c(C)[nH]c(C=Nc2ccccc2)c1O	i	i	i	i	-2.2	i	i	i
CCOc1ccc(-n2nc(C(=O)N3CCOCC3)c3ccccc3c2=O)cc1	nt	i	i	i	i	i	nt	nt

From PubChem
